Key:
[1] = tested on: patients with advanced solid malignancies; experiment: Phase I 3 + 3 dose escalation: MTD and dose-limiting toxicities; assay type: in vivo, human; conditions: for Pemetrexed dose at MTD: q3w; for MTD of sunitinib: with pemetrexed 500 mg/m^2 q3w
How it was run: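 Open-label multicentre 3 + 3 escalation. […] A DLT was a grade 3/4 drug-related toxicity in cycle 1 (NCI CTCAE v3.0). MTD was the highest dose with 0/3 or ≤1/6 DLTs.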

[2] = tested on: NSCLC NCI-H460 xenograft models; conditions: cited from earlier work
[3] = tested on: patients with advanced solid malignancies; experiment: Dose delays, dose reductions and relative dose intensity; assay type: in vivo, human; conditions: for Cycles with dose reductions: Schedule 2/1
How it was run: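 Grade 3/4 toxicity attributed to either drug allowed intra-patient dose reduction at the investigator's discretion, up to 2 reductions per drug. […] Relative dose intensity was actual/intended dose intensity. Results were summarised descriptively per cycle and per patient.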

NSCLC = conditions: single-agent sunitinib on Schedule 4/2; cited from earlier work
[4] = tested on: VEGFR and PDGFR phosphorylation; conditions: cited from earlier work
[5] = tested on: patients with advanced solid malignancies; experiment: Safety: adverse events; assay type: in vivo, human
[6] = NSCLC expansion cohort (n = 15)

Nc1nc2[nH]cc(CCc3ccc(C(=O)N[C@@H](CCC(=O)O)C(=O)O)cc3)c2c(=O)[nH]1 [pemetrexed]
Pemetrexed dose at MTD ([1]; with sunitinib 37.5 mg/day CDD schedule): 500 mg/m^2
Pemetrexed dose at MTD ([1]; with sunitinib 50 mg/day Schedule 2/1): 500 mg/m^2
Effect on antitumor activity of sunitinib [2]: enhanced its antitumor activity
Patients with a pemetrexed dose delay ([3]; CDD schedule MTD): 12 patients
Patients with a pemetrexed dose reduction to 400 mg/m^2 ([3]; CDD schedule MTD): 6 patients
Cycles with pemetrexed dose reduction ([3]; NSCLC expansion cohort): 6 cycles
Patients with at least one pemetrexed dose reduction to 400 mg/m^2 ([3]; NSCLC expansion cohort): 3 patients
Cycles with dose reductions [3]: 3 cycles
Cycles with pemetrexed dose reduction ([3]; original CDD schedule MTD): 13 cycles

CCN(CC)CCNC(=O)c1c(C)[nH]c(/C=C2\C(=O)Nc3ccc(F)cc32)c1C [sunitinib]
ORR (NSCLC): 11.1%
Target plasma concentrations required to inhibit VEGFR and PDGFR phosphorylation [4]: 50 to 100 ng/mL
MTD of sunitinib ([1]; CDD schedule): 37.5 mg/day
MTD of sunitinib ([1]; Schedule 2/1): 50 mg/day
Tumor growth [2]: decreased tumor growth
Serious AEs considered related to sunitinib treatment ([5]; CDD schedule at the MTD, one event of each in separate patients): febrile neutropenia (DLT), pancreatitis, pain, gastroenteritis, and muscular weakness
Serious AEs considered related to sunitinib treatment ([5]; Schedule 2/1, all n = 1): febrile neutropenia (DLT), tumor perforation, and pyrexia
Patients with a sunitinib dose reduction to 25 mg ([3]; CDD schedule MTD): 12 patients
Patients with at least one sunitinib dose delay ([3]; CDD schedule MTD): 12 patients
Patients who discontinued sunitinib due to AEs ([3]; CDD schedule MTD, abdominal pain, seizure, thrombocytopenia): Three
Cycles with sunitinib dose reductions [3, 6]: 22 cycles
Patients with at least one sunitinib dose reduction to 25 mg [3, 6]: 7 patients
Cycles with dose reductions [3]: 6 cycles
Cycles with sunitinib dose reductions ([3]; original CDD schedule MTD cohort (n = 7)): 23 cycles

From paper PMC3286593 (Cancer Chemotherapy and Pharmacology, 2011)
